Rows were chosen to be rich in hits. Some 9.4% of all compounds tested hit in one or more screens of this group.
CSC inhib = cancer stem cell inhibition | cancer stem cell-like cells viability, luminescence | inhibition, % at 7.5 µM | 1.1% of 300,000 active | AID 2717; in the data active = inhibition above about 75%; tested in HMLE shEcad cells
Beta apoptosis = blocks beta cell apoptosis; 0.8% of 300,000 active; protection from apoptosis, % (test concentration not listed); AID 435005; INS-1E cytokine-induced death, ATP luminescence, 48 h; percent of positive-control rescue, neutral wells zero;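 active = Every replicate reaches about 75%, or at least half do and their mean reaches it too, limit read from the data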;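 note: 0% = cytokine-treated negative control wells and 100% = positive control rescue; higher means more ATP so stronger rescue from cytokine killing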
SKKanGAS inh = SKKanGAS growth inhibition; inhibition, % at 7.5 µM; S. pyogenes SKKanGAS, kanamycin growth, BacTiter-Glo, 6 h; 1.3% of 300,000 active;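 active = mean replicate score, as percent of positive control median, at least 50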;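 note: strain carries kanamycin resistance gene driven by streptokinase promoter and grows in 40 µg/ml kanamycin; loss of luminescence reflects streptokinase promoter inhibition or plain growth inhibition; 0% = median of DMSO wells and 100% = positive control at its reference dose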
Mdm2-MdmX inh = inhibitors of human Mdm2/MdmX interaction; O15151+Q00987; SaOS-2 split-luciferase Mdm2/MdmX complementation, luminescence; inhibition, % at 8 µM; 3% of 330,000 active; AID 485346;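 active = inhibition of at least 50% at 8 µM in the primary screen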
Target sequence (O15151 whole entry, looked up): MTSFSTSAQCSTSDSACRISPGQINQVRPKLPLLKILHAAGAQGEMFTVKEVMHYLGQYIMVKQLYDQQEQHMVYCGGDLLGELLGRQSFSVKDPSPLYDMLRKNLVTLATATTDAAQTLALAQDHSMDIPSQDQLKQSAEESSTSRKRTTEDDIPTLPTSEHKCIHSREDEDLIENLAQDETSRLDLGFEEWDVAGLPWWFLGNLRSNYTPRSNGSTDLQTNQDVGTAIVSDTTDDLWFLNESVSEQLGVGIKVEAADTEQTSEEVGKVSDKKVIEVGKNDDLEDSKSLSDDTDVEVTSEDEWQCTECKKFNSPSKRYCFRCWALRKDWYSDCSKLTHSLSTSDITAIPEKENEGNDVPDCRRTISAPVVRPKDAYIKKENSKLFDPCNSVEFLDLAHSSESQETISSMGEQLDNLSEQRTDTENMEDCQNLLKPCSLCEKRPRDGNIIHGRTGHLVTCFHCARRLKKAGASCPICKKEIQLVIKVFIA
Target sequence (Q00987 whole entry, looked up): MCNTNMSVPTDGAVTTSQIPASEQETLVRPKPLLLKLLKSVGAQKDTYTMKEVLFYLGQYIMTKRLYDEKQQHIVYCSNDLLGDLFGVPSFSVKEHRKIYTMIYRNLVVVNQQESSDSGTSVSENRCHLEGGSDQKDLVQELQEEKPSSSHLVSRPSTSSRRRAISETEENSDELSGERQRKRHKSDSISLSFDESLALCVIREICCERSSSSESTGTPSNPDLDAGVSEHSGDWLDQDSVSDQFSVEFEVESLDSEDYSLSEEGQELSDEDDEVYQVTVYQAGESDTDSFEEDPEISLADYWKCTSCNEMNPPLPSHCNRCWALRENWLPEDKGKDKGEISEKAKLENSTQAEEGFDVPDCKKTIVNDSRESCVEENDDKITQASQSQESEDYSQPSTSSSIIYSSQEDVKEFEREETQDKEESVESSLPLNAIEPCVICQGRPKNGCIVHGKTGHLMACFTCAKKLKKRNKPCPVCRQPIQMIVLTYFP
T cruzi inh = blocks replication of Trypanosoma cruzi; T. cruzi beta-gal in NIH3T3, luminescence, 90 h; inhibition, % (concentration not given with the values); 1.4% of 300,000 active;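 active = mean inhibition across valid replicates above about 55%, limit read from the data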;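 note: signal also drops with host cell toxicity which is not excluded here; 0% = plate median of DMSO wells and 100% = zero luminescence signal; higher percent means less beta-gal luminescence so fewer parasites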
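Material: NIH/3T3 host cells with β-galactosidase reporter T. cruzi; Input: 5,000 host fibroblasts per well; Medium: DMEM, 2% fetal bovine serum; Compound: 50 nL DMSO compound solution per well; Schedule: 3 h host attachment, then at least 90 h co-culture; Detection: luminescent β-galactosidase signal after 60 min lysis.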
L major viab = reduces viability of Leishmania major promastigotes; resazurin fluorescence viability; inhibition, % at 10 µM; 9% of 200,000 active; in the data active = inhibition above about 50%;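 note: promastigotes grown with compound for 44 hours at 28 °C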
Numbers without * were called inactive; ? = inconclusive; . = no result given.

SMILES	CSC inhib	Beta apoptosis	SKKanGAS inh	Mdm2-MdmX inh	T cruzi inh	L major viab
COc1ccc(C/C(C)=N\NC(=O)c2cn(C)c3ccccc23)cc1OC	0	-4	3	8	-8	.
COc1cc(C=C(C(C)=O)C(C)=O)ccc1O	-11	1	5	2	-9	63*
Cc1csc(=O)n1CC(=O)OCC(=O)NNC(=O)c1ccc(Cl)cc1	-12	-2	.	-35	.	.
Cc1cc([N+](=O)[O-])nn1CC(=O)c1ccccc1	3	0	1	16	0	-6
COc1ccc2cc(CN(CCc3ccccc3)Cc3nnnn3Cc3ccco3)c(=O)[nH]c2c1	-10	10	6	33	49	100*
Cc1csc(=O)n1CC(=O)Nc1nc2ccccc2s1	.	-7	.	-9	.	.
Cc1cccc(N2C(=O)CN(Cc3sccc3C)C2=S)c1	.	.	-6	25	-8	22
CCCCCCCCCCCCN1[C@@H](CC(=O)O)c2cc(C(F)(F)F)ccc2S1(=O)=O	104*	4	89*	7	1	.
CCOC(=O)C1(CCOc2ccccc2)CCN(Cc2ccc(C(=O)OC)cc2)CC1	-14	-2	7	25	29	.
O=[N+]([O-])c1ccc(C2CCCC/C2=N/OCc2ccccc2F)c([N+](=O)[O-])c1 (stereo unspecified)	24	-6	-6	31	.	19
Cc1oc2c(C)c3oc(=O)c(CCC(=O)O)c(C)c3cc2c1-c1ccccc1	14	2	33	2	-16	.
CC(C)(C)c1ccc(O)c(/C=N\O)c1	-11	2	9	8	-12	6
O=S(=O)(Nc1ccc(Cl)nn1)c1ccccc1	-7	-4	2	8	-5	-4
CCO[C@@H]1OC(C(=O)NCc2ccccc2)=C[C@H](C2CCCCC2)[C@H]1CCCO	4	-2	13	22	-3	51*
CCCc1cc2c(=O)c(-c3ccc4c(c3)OCCO4)c(C)oc2cc1OS(C)(=O)=O	52	0	6	20	24	99*
O=C(COc1ccccc1C(=O)NCc1ccncc1)Nc1ccc(Br)cc1	17	3	-4	14	57*	16
Cc1nn(Cc2ccc(C(=O)Nc3nccs3)cc2)c(C)c1Cl	83*	0	2	-9	-50	20
Cc1ccc(Nc2nc(-c3ccc(S(=O)(=O)N4CCOCC4)cc3)cs2)cc1	-4	-2	-1	29	17	24
Nc1[nH]n2c(=O)cc(-c3ccccc3)nc2c1N=Nc1ccc2c(c1)OCO2	68	8	56*	34	0	3
Cc1cc(NC(=O)CCC(=O)N(CC(=O)NC2CCCC2)c2ccc(F)c(Cl)c2)no1	-11	-7	-2	-7	7	.
C=CCn1nc([N+](=O)[O-])nc1Sc1cccc2cccnc12	-18	95*	-6	33	50	58*
COc1ccc(C2NC(=S)N(c3ccccc3)C(C)=C2C(=O)Nc2ccccc2)cc1 (stereo unspecified)	1	-9	4	20	2	100*
CC(C)C(=O)N(c1cc2sc(=O)oc2c2ccccc12)S(=O)(=O)c1cccs1	.	-3	7	6	.	50*
COc1ccc(OC)c(NC(=S)N(CCc2c(C)[nH]c3ccc(C)cc23)Cc2cccs2)c1	33	0	19	29	47	84*
Cc1cccc(-c2oc3ccccc3c2-c2ccc3c(c2)OCO3)c1	4	7	52*	.	0	.
SMILES	CSC inhib	Beta apoptosis	SKKanGAS inh	Mdm2-MdmX inh	T cruzi inh	L major viab
COc1ccccc1Nc1nc(N)nc(CN2CCc3ccccc3C2)n1	-4	-2	39	12	42	100*
COc1ccccc1CNc1ccc(N2CCCCC2)cc1	-3	7	5	17	65*	22
Cc1cccc(OCCCC(=O)Nc2ccc(Br)cc2)c1	29	2	-3	12	0	-1
CCOc1ccc(CNC(=O)c2ccc(Sc3ccc(C)cc3)c(NC(C)=O)c2)cc1	16	.	1	21	1	94*
CC(C)Cn1cc(F)c(=O)n(CC(C)C)c1=O	2	.	16	5	-9	23
Cc1ccc(CN2C(=O)c3ccccc3NC23CCN(Cc2ccccc2)CC3)cc1	-13	23	.	-12	32	96*
O=C(CN1C(=O)C2CC=CCC2C1=O)Nc1nnc(C2CC2)s1 (stereo unspecified)	.	-1	.	-9	.	.
O=C(N/N=C/c1ccc(Br)s1)c1ccc([N+](=O)[O-])cc1	26	12	3	22	76*	-4
CCOC(=O)CSc1nc(-c2ccccn2)ncc1OC	1	0	11	-22	-2	1
O=C(c1ccc(O)cc1)c1ccc(C(=O)c2ccc(O)cc2)cc1	19	-1	83*	-23	3	-8
Fc1ccccc1-c1nc2c(s1)CCc1onc(-c3ccc(Br)cc3)c1-2	7	-13	11	9	-24	.
CCOc1ccc(/C=N/OCC(=O)NC(c2ccccc2)c2ccccc2)cc1	39	2	-6	31	24	77*
N#CCOC(=O)C1CCN(S(=O)(=O)c2ccc3c(c2)OCCO3)CC1	-4	-5	-7	30	14	.
CCOC(=O)Cn1nnnc1C(CC)N(Cc1cccs1)Cc1cc2ccc(OC)cc2[nH]c1=O (stereo unspecified)	4	-1	4	24	6	99*
CNCCNC[C@H](Cc1cccc2ccccc12)NCCc1ccccc1	12	6	.	9	.	.
CCCCC(=O)Nc1ccccc1C(C)C	3	-1	-1	14	-6	-5
CCC1=NN(C(=O)c2cccc(Br)c2)C(O)(c2ccc(Br)cc2)C1 (stereo unspecified)	105*	?	71*	42	5	-5
O=C(Nc1nc(=S)ss1)c1ccc(Cl)cc1Cl	.	23	52*	.	-16	-4
Cc1cc(C)c(CN2CCN(C(=O)Cn3cnc4c(NCc5ccccc5)ncnc43)CC2)c(C)c1	.	.	.	29	.	.
Cc1ccc(S(=O)(=O)N[C@H](C(=O)N2CCC(C(=O)N[C@@H](CC(=O)O)C(=O)O)CC2)C(C)C)cc1	-6	-1	3	20	18	.
O=C(CSc1nnc(NC(=O)C2CC(=O)N(c3ccc(F)cc3)C2)s1)NCC1CCCO1 (stereo unspecified)	-23	0	5	30	-4	.
O=C(CCNc1ccc(Cl)c(C(F)(F)F)c1)c1ccco1	14	-1	-2	17	21	35

Source: PubChem BioAssay (several laboratories)
